Series [1] in a line: Cytotoxicity against mouse P3X63Ag assessed as reduction in cell viability after 3 hrs by MTT assay. In a few lines: (§1)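 P3X63Ag murine myeloma cells were grown in DMEM-F12 with 10% FCS at 37°C, 5% CO2. For the assay they were plated in serum-free DMEM-F12 and exposed to compounds for 3, 6 or 20 h. After a PBS wash, cells got MTT for 3 h and crystals were dissolved in DMSO. Absorbance was read at 450 nm (620 nm reference), and viability calculated as 100×At/Ac versus untreated cells.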
(Formazan colour is commonly taken as a measure of viable cells.)

Series [2] in a line: Selectivity index, ratio of IC50 for M1 aminopeptidase in porcine kidney cortex microsomes to IC50 for recombinant Escherichia coli M1 aminopeptidase.
Series [3] concerns Erythrocyte. The series can be described thus: Haemolytic activity in human erythrocytes assessed as induction of hemolysis after 20 hrs. In kind it is cell-based. In a few lines:
(§2)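 Fresh human red blood cells were washed and resuspended in 145 mM NaCl, 10 mM Tris-HCl pH 7.4, adjusted so full lysis with Na2CO3 gives A540 ≈0.7. Cells were incubated with compounds for 3, 6 or 20 h, with untreated and 1% DMSO controls. Supernatant haemoglobin was measured after centrifugation.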

Series [4] can be described thus: Haemolytic activity in human erythrocytes assessed as induction of hemolysis at 100 uM after 20 hrs relative to control. In kind it is cell-based, Erythrocyte. Conditions: read-out: Activity. In a few lines:
as §2

A short description of series [5]: Cytotoxicity against mouse P3X63Ag assessed as reduction in cell viability at 50 uM after 20 hrs by MTT assay relative to control. In a few lines: as §1
Series [6] is described as follows: Cytotoxicity against mouse P3X63Ag assessed as reduction in cell viability after 6 hrs by MTT assay. The procedure, abridged: as §1
Series [7] is described as follows: Cytotoxicity against mouse P3X63Ag assessed as reduction in cell viability at 50 uM after 3 hrs by MTT assay relative to control. In a few lines:
as §1

Series [8] can be described thus: Inhibition of M1 aminopeptidase in porcine kidney cortex microsomes using Leu-pNA as substrate preincubated for 15 mins followed by substrate addition. Set-up: species or system Sus scrofa.
Series [9] relates to Escherichia coli. The series can be described thus: Growth inhibition of Escherichia coli BL21 after 3 to 6 hrs by spectrophotometric analysis. It counts as functional, organism-based. The procedure, abridged:
(§3)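 E. coli BL21 was inoculated at 1% from an overnight culture into LB. Compounds were added at eight concentrations (0.781–100 μM) from DMSO serial dilutions, with DMSO and 200 μg/mL ampicillin controls; four replicates. Plates were held at 37°C and raised to 42°C at 6 h. A595 was read at 0, 3, 6 and 20 h and normalized to the DMSO control (100% growth).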

The subject of series [10] is Escherichia coli. The series can be described thus: Reversible inhibition of recombinant Escherichia coli M1 aminopeptidase using Leu-pNA as substrate preincubated for 15 mins followed by substrate addition. In a few lines:
(§4)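 Recombinant ePepN (partially purified by ion exchange) or porcine kidney cortex microsomal APN was pre-incubated 15 min at 25°C with inhibitor in DMSO (final ≤2% v/v), then 75 μM Leu-pNA (~1 KMapp) was added. Buffer was 50 mM Tris-HCl pH 8.0. A405 was read every 15 s for 3 min. Doses were double serial dilutions over 0.781–100 μM, and IC50 came from a logistic fit of residual activity (vi/v0); at least triplicate.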

Series [11] can be described thus: Cytotoxicity against mouse P3X63Ag assessed as reduction in cell viability after 20 hrs by MTT assay. In a few lines: as §1
Series [12] deals with Erythrocyte. The experiment in a line: Haemolytic activity in human erythrocytes assessed as induction of hemolysis after 3 hrs. In kind it is cell-based. The procedure, abridged:
as §2

Series [13] can be described thus: Cytotoxicity against mouse P3X63Ag assessed as reduction in cell viability at 50 uM after 6 hrs by MTT assay relative to control. In a few lines: as §1
Series [14] concerns Escherichia coli. The experiment in a line: Growth inhibition of Escherichia coli BL21 after 20 hrs by spectrophotometric analysis. In kind it is functional, organism-based. Conditions: BL21, BL21, 20 h. The procedure, abridged:
as §3

Series [15] deals with Erythrocyte. The experiment in a line: Haemolytic activity in human erythrocytes assessed as induction of hemolysis after 6 hrs. In kind it is cell-based. In a few lines: as §2
In series [16] the test system is Escherichia coli. The series can be described thus: (§5) Inhibition of recombinant Escherichia coli M1 aminopeptidase using Leu-pNA as substrate preincubated for 15 mins followed by substrate addition. In a few lines:
as §4

Series [17] can be described thus: as §5. The procedure, abridged:
as §4

Each structure is given as a SMILES string. Activity calls are given as the source filed them. No cut-off for these calls is given here.

In general, IC50 refers to the concentration that inhibits the measured activity by half. For `COc1ccc(C(N[C@@H](Cc2ccc(OCc3ccccc3)cc2)C(=O)O)c2nnnn2C2CCCCC2)cc1` (some centres not stated), the IC50 in series [1] is greater than 100 µM; in series [6] it was 100 µM; in series [8] it was 1580 µM; in the series with Escherichia coli [9] it was less than 50 µM; in [11], 100 µM; with Escherichia coli [14], less than 100 µM. For the same compound, the IC50 in series [17] turned out to be 1.4 µM. Further, the Ratio IC50 in series [2] was determined as 1130. For the same compound, the HC20 was 65 µM with Erythrocyte [3], greater than 100 µM with Erythrocyte [12] and 70 µM in the series with Erythrocyte [15]. Further, in series [4], the hemolysis at 20 h, 100 µM is 40%. In addition, the results for the Activity result in series [5], in series [7] and in [13] were “<= 50%”, “<= 60%” and “<= 50%”, respectively. Besides, the inhibition result in the series on Escherichia coli [10] is “Active”. The inhibition entry in the series with Escherichia coli [16] was “Dose-dependent effect”.

Source of the values: ChEMBL document CHEMBL4411278, “Discovery of potent and selective inhibitors of the Escherichia coli M1-aminopeptidase via multicomponent solid-phase synthesis of tetrazole-peptidomimetics” (Eur J Med Chem, 2019).
